The text below walks through data of PubChem BioAssay AID822 (SRMLSC, 2007).

Molecules are shown by their SMILES. The source made the active and inactive calls.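 How the source made its calls: active means half-maximal effective dose for blocking growth of human endothelial cells at most 100 µM; inactive means the rest.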 A value given as a limit tells only on which side of the number the result lay.

The test system of this experiment is HUVEC proliferation, viability ATP luminescence. The experiment is described as follows: HUVEC proliferation inhibition, dose response, cell-based, ATP luminescence (AID 822).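 Further: cells exposed to compound for 72 h before the ATP read.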 Summed up: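 Material – HUVEC · Amount – 1250 HUVEC cells seeded per well · Medium – EBM plus 2% FBS · Dosing – dose series 0.039 to 20 µM, DMSO 0.2% · Times – 72 h exposure, 37 °C · Detection – ATP luminescence · Read-out basis – % viability and fitted EC50 · Format – collagen-coated plates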
For `Cc1cc(/C=C2\C(=N)N3C(SCc4ccccc4)=NSC3=NC2=O)c(C)n1Cc1ccccc1`, the EC50 (commonly the midpoint of the concentration-response curve) is 5.4 µM.
Consider `COc1ccc(C(C[N+](=O)[O-])c2c(-c3ccccc3)cc3ccccn23)cc1` (stereo not drawn), for which the EC50 was 11.1 µM.
To `CCC(C)NC(=O)c1c(N)n(/N=C/c2cccnc2)c2nc3ccccc3nc12` (stereo not drawn) belongs 12.6 µM; to `Cc1ccc(Cn2nc(C)c(NC(=O)c3cc(-c4ccc5c(c4)OCO5)on3)c2C)cc1`, 10.2 µM.
On to `N#C/C(=C/c1ccc(N2CCCCCC2)o1)c1ccc(Cl)cc1`, for which the EC50 is 18.3 µM.
Consider `Cc1cc(C)c2oc(-c3cccc(NC(=O)c4ccc(F)cc4)c3)nc2c1`, for which the EC50 was 19.3 µM.
Turning to `N/C(Cc1ccc(Cl)cc1)=N\OC(=O)c1ccc2ccccc2c1`, the EC50 was 9.87 µM.
The result for `Cc1cc2c(N=O)c(NO)ccc2[nH]1` reads 5.96 µM; that for `Oc1c(CN2CCN(c3ccccn3)CC2)cc(Cl)c2cccnc12`, 7.42 µM.
The result for `CCN(CC)c1cc(C)c2cc(NC(=O)c3ccc(Br)o3)ccc2n1` reads 11.3 µM.
To `CCCCCCOC(=O)C(C#N)c1nc2ccccc2nc1N1CCN(C)CC1` (stereo not drawn) belongs 10 µM; to `Cc1cc2nc(C3CCN(CC4COc5ccccc5O4)CC3)[nH]c2cc1C` (stereo not drawn), 19.8 µM; to `CC(C)(C)OC(=O)N[C@@H](Cc1ccccc1)c1nnc(S(=O)(=O)Cc2cccc(F)c2)o1`, 14.3 µM.
As to `CCOC(=O)c1cnc(-n2nc(C)cc2C)nc1NC1CCCCC1`, the EC50 is 0.27 µM.
The result for `CC1=CC(C)(C)Nc2ccc(OC(=O)c3cccnc3)cc21` reads 12.3 µM; that for `Cc1ccccc1-c1nc(CN2CCC(C(=O)NCCCN3CC(C)CC(C)C3)CC2)c(C)o1` (stereo not drawn), 4.85 µM.
The result for `O=C(NCCC1=CCCCC1)C1CCN(Cc2cnn(-c3ccccc3)c2-n2cccc2)CC1` reads 15.1 µM.
To `O=C1C2=C(NC(=S)NC2c2ccc(Cl)cc2)NC(c2ccc(Cl)cc2)N1c1ccc(Cl)cc1` (stereo not drawn) belongs 5.96 µM; to `CC(Nc1nc(N2CCCC2)nc2ccccc12)c1ccccc1` (stereo not drawn), 5.19 µM.
`O=C(CSc1ccc2c(c1)OCCO2)Nc1ccc(Cl)cn1`: the 50% effective concentration (EC50) is 5.53 µM.
The result for `COc1cccc(C(=O)c2sc(NC(C)C)nc2N)c1` reads 16.2 µM; that for `COCc1cc(CN2CCCC2)c(O)c2ncccc12`, > 10 µM (inactive).
On to `Cc1cc(C)n(-c2nc(NCCC(C)C)c3c4c(sc3n2)COC(C)(C)C4)n1`, for which the EC50 is 14.5 µM.
The result for `Cc1cc(C)n(CC(O)Cn2c3ccc(Br)cc3c3cc(Br)ccc32)c(=O)n1` (stereo not drawn) reads 10.7 µM.
The result for `c1ccc(CC2CCN(C3=Nc4cccc5cccc3c45)CC2)cc1` reads 3.02 µM; that for `COc1ccc(-c2nnc(NC(=O)c3ccc(S(=O)(=O)N4CCCc5ccccc54)cc3)o2)cc1`, 2.96 µM.
The result for `O=C(OCC(=O)N1CCN(C(=O)c2ccco2)CC1)c1cc(-c2ccc(Cl)c(Cl)c2Cl)nc2ccccc12` reads 4.16 µM.
Take `Brc1ccccc1OCCCn1cnc2ccccc21`: the EC50 was 13.2 µM.
The result for `CCCCCCc1cc2cc(-c3nnc(-c4ccccc4)o3)c(=O)oc2cc1O` reads 3.5 µM.
Regarding `Cc1nc2c(-c3ccccc3)c(C)[nH]n2c(=O)c1Cl`, the EC50 is 10.5 µM.
For the molecule `O=C1CCCc2c1[nH]c1ccc(Br)cc21`, the EC50 is > 10 µM (inactive).
To `Cc1cccnc1Nc1nc(-c2ccc(O)cc2O)cs1` belongs 10.3 µM.
To `Cc1ccc(S(=O)(=O)N2CCCN(S(=O)(=O)c3ccc(C(F)(F)F)cc3)CC2)cc1` belongs 7.11 µM; to `O=c1[nH]c2cc3c(cc2cc1C(c1nnnn1Cc1ccccc1)N1CCCCCC1)OCCO3` (stereo not drawn), 13.1 µM.
To `Cc1cc(=O)[nH]c2ccc(Cl)cc12` belongs > 10 µM (inactive).
As to `CCSc1nnc(NC(=O)c2ccccn2)s1`, the EC50 is 1.81 µM.
Regarding `CS(=O)(=O)c1nc(-c2cccs2)cc(C(F)(F)F)n1`, the concentration giving a half-maximal response (EC50) was 6.11 µM.
In the case of `Cn1c2ccccc2c(=O)c2c(=O)n(C3CCCCC3)c(-c3cccs3)nc21`, the EC50 is 8.3 µM.
To `CCOC(=O)c1cnc(-n2nc(C)cc2C)nc1NCc1ccc2c(c1)OCO2` belongs 2.34 µM; to `COc1ccc(-c2nnc(Nc3nc4c(OC)cccc4s3)o2)cc1`, 4.41 µM.
Turning to `COc1cccc2sc(Nc3nnc(-c4ccc(F)cc4)o3)nc12`, the EC50 is 0.963 µM.
To `CCc1ccc(-c2nc(CN3CCC(C(=O)NCc4ccc(F)cc4)CC3)c(C)o2)cc1` belongs 5.89 µM; to `COc1ccc(-c2cn3c(C)c(C(=O)Nc4cccc(NC(C)=O)c4)sc3n2)cc1`, 12.1 µM.
To `Fc1ccc2c(Cl)c(-c3nnc(-c4cccs4)o3)sc2c1` belongs 8.06 µM; to `Cc1nc2sccn2c(=O)c1CCN1CCC(=C(c2ccc(F)cc2)c2ccc(F)cc2)CC1`, 8.98 µM.
The result for `COc1cc(N=c2ssnc2Cl)cc(OC)c1OC` reads 13.4 µM; that for `COc1ccc(O)c(-c2cc(-c3cccc(Br)c3)n[nH]2)c1`, 10.8 µM.
As to `CCN1CCN(c2cc(C)c3cc(NC(=O)c4ccc(OC)c(OC)c4)ccc3n2)CC1`, the EC50 was 13.6 µM.
To `OCc1ccc(O)c2ncccc12` belongs 20.5 µM; to `Cn1c(=O)n(C)c2cc(NC(=O)CCl)ccc21`, 12.2 µM.
To `Cc1ccccc1C(=O)c1cccn1CC(=O)NCCN1CCN(c2cccc(C)c2C)CC1` belongs 8.36 µM; to `COC(=O)c1ccc2c(=O)n(Cc3ccco3)c(SCC(=O)Nc3ccccc3Cl)nc2c1`, 4.94 µM.
To `COc1ccc2nc3oc(C(=O)N4CCN(c5ccccc5F)CC4)cc3cc2c1` belongs 15.5 µM; to `COc1cc(-c2nc(-c3ccc(NC(=O)c4ccc(Br)o4)cc3)no2)cc(OC)c1OC`, 7.42 µM; to `O=c1[nH]c(=O)n(Cc2ccccc2)c2nc(-c3ccco3)cc(C(F)(F)F)c12`, 17 µM.
For `CCC(C)(C)NC(=O)C(c1ccc(C)o1)N(Cc1cccs1)C(=O)Cn1nnc2ccccc21` (stereo not drawn), the EC50 was 11.7 µM.
The result for `CN(C)c1ccc(/C=C(\C#N)C(=O)Nc2nc3c(s2)CCN(Cc2ccccc2)C3)cc1` reads 3.88 µM; that for `COc1cc(NC(=O)Nc2cccc(Cl)c2)c(OC)cc1NC(=O)CN1CCCCC1`, 5.49 µM; that for `CCN(CC(O)Cn1c2ccccc2c2ccccc21)S(=O)(=O)c1ccc(C)cc1` (stereo not drawn), 11.5 µM.
With `C#CCn1c(=NC(=O)c2ccc(Br)s2)sc2cccc(OC)c21`, the EC50 is 12.2 µM.
The result for `O=C(CCN1CCN(Cc2ccccc2)CC1)Nc1ccc(OCc2ccccc2)cc1` reads 14.1 µM; that for `CCn1c2c(c3cc(Br)ccc31)CCC/C2=N\O`, 15.2 µM; that for `O=C(c1nn2c(C(F)(F)F)cc(-c3ccco3)nc2c1Br)N1CCCc2ccccc21`, 14.8 µM.
To `CCC(=O)OCCNc1cc(Sc2nc3ccccc3s2)c2nonc2c1[N+](=O)[O-]` belongs 14.5 µM; to `Cn1cc(/C=N/n2cnc3scc(-c4ccccc4)c3c2=O)c2ccccc21`, 4.94 µM; to `O=C(c1ccc(F)cc1)C(CN1CCOCC1)c1ccccc1` (stereo not drawn), 5.11 µM.
To `Cc1cc(S(=O)(=O)N2CCN(Cc3ccc4c(c3)OCO4)CC2)cc(C)c1N1CCCC1=O` belongs 18.3 µM.
On to `O=[N+]([O-])c1ccc(/C=N/Nc2nc(N3CCCC3)nc(N3CCCC3)n2)o1`, for which the EC50 was 16.2 µM.
To `COc1cccc(C(=O)CSc2nnc(-c3cc(OC)cc(OC)c3)o2)c1` belongs 18.2 µM; to `Cc1cccc(N2CCN(C(=O)Cn3sc4nc(C)cc(C)c4c3=O)CC2C)c1` (stereo not drawn), 12.4 µM.
The result for `O=[N+]([O-])c1cccnc1N1CCC(c2cc(-c3cccc(C(F)(F)F)c3)n[nH]2)CC1` reads 10.6 µM; that for `Nc1c(S(=O)(=O)c2ccccc2)c2nc3ccccc3nc2n1/N=C/c1cccc(O)c1`, 6.06 µM.
To `COc1ccc(-c2cc(C#N)nc(N3CCNCC3)n2)cc1` belongs 12.8 µM; to `CN1C[C@H](CNC(=O)OCc2ccccc2)C[C@@H]2c3cccc4c3c(cn4C)C[C@H]21`, 8.44 µM.
Take `O=C(Nc1ccccc1)c1cccc(-c2nnc(-c3ccccc3)o2)c1`: the EC50 was 10.6 µM.
As for `CCN1CCN(c2ncc(C(=O)Nc3cc(Cl)c(OC)cc3OC)c3ccccc23)CC1`, the EC50 is 14.2 µM.
To `O=C(Nc1ccc(N2CCOCC2)cc1)Nc1ccc2nc(-c3ccco3)c(-c3ccco3)nc2c1` belongs 7.18 µM; to `CN(C)c1ccc(-c2nn3c(-c4ccc(Cl)cc4Cl)nnc3s2)cc1`, 14.8 µM; to `Cc1ccc2[nH]c3c(N4CCN(Cc5ccc6c(c5)OCO6)CC4)ncnc3c2c1`, 9.97 µM.
Regarding `Cc1cc(C)cc(OC(=O)CS(=O)c2ccc(C(F)(F)F)cc2[N+](=O)[O-])c1` (stereo not drawn), the EC50 was 18.7 µM.
The result for `CC(Nc1nc(N2CCN(S(C)(=O)=O)CC2)nc2ccccc12)c1ccccc1` (stereo not drawn) reads 9.04 µM; that for `Cc1ccc2[nH]c3c(c2c1)CCC3=O`, 14.7 µM.
With `COC(=O)CS(=O)(=O)c1nnc([C@H](Cc2ccccc2)NC(=O)OC(C)(C)C)o1`, the EC50 was 8.85 µM.
For `COc1ccccc1OCC(=O)Nc1cccc(-c2nc3ccccc3o2)c1`, the EC50 is 13.7 µM.
The result for `CCOC(=O)c1c(C)[nH]c(C(=O)OC/C(O)=C(\C#N)c2nc3ccccc3[nH]2)c1C` reads 11.6 µM; that for `Cc1ccc(C)n1NC(=O)c1ccccc1O`, > 10 µM (inactive).
The result for `CCCCn1c(SCC(=O)Nc2cc(NC(=O)c3ccco3)ccc2C)nc2ccccc2c1=O` reads 12.2 µM; that for `CC1=C(SCCC#N)S/C(=C2\SC(C)=C(SCCC#N)S2)S1`, 9.1 µM; that for `COC(=O)c1c(C)n(-c2ccc(OC)cc2)c2ccc(O)cc12`, 8.97 µM.
To `CC1CCc2sc3nc(N4CCN(CCO)CC4)n4ncnc4c3c2C1` (stereo not drawn) belongs 19.6 µM; to `COc1cc(/C=C(/C(=O)c2cccs2)c2nc3ccccc3[nH]2)cc(OC)c1O`, 1.99 µM.
Consider `CCCc1ccc(Oc2c(-c3ccc(O)c(C)c3O)n[nH]c2C)cc1`, for which the EC50 was 9.55 µM.
To `COc1ccc(NC(=O)c2oc3ccccc3c2NC(=O)COc2ccccc2OC)c(OC)c1` belongs 2.8 µM.
